# Source: ChEMBL document CHEMBL1123080, “Synthesis and antiviral activity of the carbocyclic analogues of (E)-5-(2-halovinyl)-2'-deoxyuridines and (E)-5-(2-halovinyl)-2'-deoxycytidines” (1985)
# Test system: Human alphaherpesvirus 1
# Assay: Minimum inhibitory concentration (MIC) required to reduce HSV-1 strain McIntyre induced cytopathogenicity in primary rabbit kidney cell cultures
# Type: functional
# Details: not given
# Summary of the method: (§1)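 Primary rabbit kidney cell cultures were infected with virus and treated with compound. The MIC is the concentration that reduces virus-induced cytopathogenicity by 50%. Cytotoxicity was scored as microscopically visible alteration of normal cell morphology, with 400 μg/mL the highest concentration tested.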
row,SMILES,MIC50 [µg/mL]
1,O=c1[nH]c(=O)n(C2CC(O)C(CO)C2)cc1/C=C/I (stereo not drawn),0.07
2,Nc1nc(=O)n(C2CC(O)C(CO)C2)cc1/C=C/Br (stereo not drawn),0.2
3,O=c1[nH]c(=O)n([C@H]2C[C@H](O)[C@@H](CO)O2)cc1/C=C/I,0.02
4,O=c1[nH]c(=O)n([C@@H]2C[C@H](CO)[C@@H](O)C2)cc1I,0.2
5,NC1NC(=O)N([C@H]2C[C@H](O)[C@@H](CO)O2)C=C1/C=C/Br (stereo partly drawn),0.06
6,O=c1[nH]c(=O)n([C@H]2C[C@@H](CO)[C@H](O)C2)cc1/C=C/Br,0.04
7,O=c1[nH]c(=O)n([C@H]2C[C@H](O)[C@@H](CO)O2)cc1I [IDOXURIDINE],0.2

# Test system: Human alphaherpesvirus 2
# Assay: Minimum inhibitory concentration (MIC) required to reduce HSV-2 strain G induced cytopathogenicity in primary rabbit kidney cell cultures
# Type: functional
# Details: not given
# Summary of the method: as §1
row,SMILES,MIC50 [µg/mL]
1,O=c1[nH]c(=O)n(C2CC(O)C(CO)C2)cc1/C=C/I (stereo not drawn),2
2,Nc1nc(=O)n(C2CC(O)C(CO)C2)cc1/C=C/Br (stereo not drawn),20
3,O=c1[nH]c(=O)n([C@H]2C[C@H](O)[C@@H](CO)O2)cc1/C=C/I,2
4,O=c1[nH]c(=O)n([C@@H]2C[C@H](CO)[C@@H](O)C2)cc1I,40
5,NC1NC(=O)N([C@H]2C[C@H](O)[C@@H](CO)O2)C=C1/C=C/Br (stereo partly drawn),7
6,O=c1[nH]c(=O)n([C@H]2C[C@@H](CO)[C@H](O)C2)cc1/C=C/Br,20
7,O=c1[nH]c(=O)n([C@H]2C[C@H](O)[C@@H](CO)O2)cc1I [IDOXURIDINE],0.7

# Species on record: Mus musculus
# Assay: The survival rate was evaluated for its effect of systemic treatment on hairless (hr/hr) mice infected intracutaneously with HSV-1 (KOS) at percent concentration of 3
# Type: functional
# Details: not given
row,SMILES,Survival rate
1,O=c1[nH]c(=O)n([C@H]2C[C@@H](CO)[C@H](O)C2)cc1/C=C/Br,2

# Test system: L1210
# Assay: Minimum inhibitory concentration (MIC) required to inhibit proliferation of murine leukemia L1210 (TK-)
# Type: functional
# Details: Mus musculus
# Summary of the method: (§2)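 Cell proliferation assay. Cultures were exposed to compound during their linear growth phase, and growth was monitored. The MIC is the concentration that inhibits cell proliferation by 50%.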
row,SMILES,MIC50 [µg/mL]
1,O=c1[nH]c(=O)n(C2CC(O)C(CO)C2)cc1/C=C/I (stereo not drawn),> 200
2,O=c1[nH]c(=O)n([C@H]2C[C@H](O)[C@@H](CO)O2)cc1/C=C/I,5.1
3,O=c1[nH]c(=O)n([C@@H]2C[C@H](CO)[C@@H](O)C2)cc1I,> 200
4,O=c1[nH]c(=O)n([C@H]2C[C@@H](CO)[C@H](O)C2)cc1/C=C/Br,> 200
5,O=c1[nH]c(=O)n([C@H]2C[C@H](O)[C@@H](CO)O2)cc1I [IDOXURIDINE],> 500

# Test system: Human alphaherpesvirus 1
# Assay: Minimum inhibitory concentration (MIC) required to reduce thymidine kinase deficient HSV-1 induced cytopathogenicity in primary rabbit kidney cell cultures
# Type: functional
# Details: not given
# Summary of the method: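 The virus was a dThd kinase-deficient mutant of HSV-1 strain B2006, passaged several times in primary rabbit kidney cells. The MIC is the concentration that reduces cytopathogenicity by 50% in primary rabbit kidney cell cultures. Cytotoxicity was scored by microscopic cell morphology, up to 400 μg/mL.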
row,SMILES,MIC50 [µg/mL]
1,O=c1[nH]c(=O)n(C2CC(O)C(CO)C2)cc1/C=C/I (stereo not drawn),> 400
2,Nc1nc(=O)n(C2CC(O)C(CO)C2)cc1/C=C/Br (stereo not drawn),> 400
3,O=c1[nH]c(=O)n([C@H]2C[C@H](O)[C@@H](CO)O2)cc1/C=C/I,> 10
4,O=c1[nH]c(=O)n([C@@H]2C[C@H](CO)[C@@H](O)C2)cc1I,> 400
5,O=c1[nH]c(=O)n([C@H]2C[C@@H](CO)[C@H](O)C2)cc1/C=C/Br,> 400
6,O=c1[nH]c(=O)n([C@H]2C[C@H](O)[C@@H](CO)O2)cc1I [IDOXURIDINE],> 400

# Species on record: Mus musculus
# Assay: The survival rate was evaluated for its effect of systemic treatment on hairless (hr/hr) mice infected intracutaneously with HSV-1 (KOS) at percent concentration of 0.3
# Type: functional
# Details: not given
row,SMILES,Survival rate
1,O=c1[nH]c(=O)n([C@H]2C[C@@H](CO)[C@H](O)C2)cc1/C=C/Br,0

# Test system: Human alphaherpesvirus 2
# Assay: Minimum inhibitory concentration (MIC) required to reduce HSV-2 strain (Lyons) induced cytopathogenicity in primary rabbit kidney cell cultures
# Type: functional
# Details: not given
# Summary of the method: as §1
row,SMILES,MIC50 [µg/mL]
1,O=c1[nH]c(=O)n(C2CC(O)C(CO)C2)cc1/C=C/I (stereo not drawn),7
2,Nc1nc(=O)n(C2CC(O)C(CO)C2)cc1/C=C/Br (stereo not drawn),20
3,O=c1[nH]c(=O)n([C@H]2C[C@H](O)[C@@H](CO)O2)cc1/C=C/I,2
4,O=c1[nH]c(=O)n([C@@H]2C[C@H](CO)[C@@H](O)C2)cc1I,20
5,NC1NC(=O)N([C@H]2C[C@H](O)[C@@H](CO)O2)C=C1/C=C/Br (stereo partly drawn),9
6,O=c1[nH]c(=O)n([C@H]2C[C@@H](CO)[C@H](O)C2)cc1/C=C/Br,7
7,O=c1[nH]c(=O)n([C@H]2C[C@H](O)[C@@H](CO)O2)cc1I [IDOXURIDINE],0.2

# Test system: Human alphaherpesvirus 1
# Assay: Minimum inhibitory concentration (MIC) required to reduce Herpes simplex virus (HSV-1) KOS strain induced cytopathogenicity in primary rabbit kidney cell cultures
# Type: functional
# Details: not given
# Summary of the method: as §1
row,SMILES,MIC50 [µg/mL]
1,O=c1[nH]c(=O)n(C2CC(O)C(CO)C2)cc1/C=C/I (stereo not drawn),0.07
2,Nc1nc(=O)n(C2CC(O)C(CO)C2)cc1/C=C/Br (stereo not drawn),0.2
3,O=c1[nH]c(=O)n([C@H]2C[C@H](O)[C@@H](CO)O2)cc1/C=C/I,0.007
4,O=c1[nH]c(=O)n([C@@H]2C[C@H](CO)[C@@H](O)C2)cc1I,0.2
5,NC1NC(=O)N([C@H]2C[C@H](O)[C@@H](CO)O2)C=C1/C=C/Br (stereo partly drawn),0.07
6,O=c1[nH]c(=O)n([C@H]2C[C@@H](CO)[C@H](O)C2)cc1/C=C/Br,0.07
7,O=c1[nH]c(=O)n([C@H]2C[C@H](O)[C@@H](CO)O2)cc1I [IDOXURIDINE],0.2

# Test system: Human alphaherpesvirus 1
# Assay: Minimum inhibitory concentration (MIC) required to reduce HSV-1 strain (F) induced cytopathogenicity in primary rabbit kidney cell cultures
# Type: functional
# Details: not given
# Summary of the method: as §1
row,SMILES,MIC50 [µg/mL]
1,O=c1[nH]c(=O)n(C2CC(O)C(CO)C2)cc1/C=C/I (stereo not drawn),0.1
2,Nc1nc(=O)n(C2CC(O)C(CO)C2)cc1/C=C/Br (stereo not drawn),0.1
3,O=c1[nH]c(=O)n([C@H]2C[C@H](O)[C@@H](CO)O2)cc1/C=C/I,0.02
4,O=c1[nH]c(=O)n([C@@H]2C[C@H](CO)[C@@H](O)C2)cc1I,0.2
5,NC1NC(=O)N([C@H]2C[C@H](O)[C@@H](CO)O2)C=C1/C=C/Br (stereo partly drawn),0.07
6,O=c1[nH]c(=O)n([C@H]2C[C@@H](CO)[C@H](O)C2)cc1/C=C/Br,0.07
7,O=c1[nH]c(=O)n([C@H]2C[C@H](O)[C@@H](CO)O2)cc1I [IDOXURIDINE],0.2

# Test system: Vesicular stomatitis virus
# Assay: Minimum inhibitory concentration (MIC) required to reduce vesicular stomatis virus induced cytopathogenicity in primary rabbit kidney cell cultures
# Type: functional
# Details: not given
# Summary of the method: as §1
row,SMILES,MIC50 [µg/mL]
1,O=c1[nH]c(=O)n(C2CC(O)C(CO)C2)cc1/C=C/I (stereo not drawn),> 400
2,Nc1nc(=O)n(C2CC(O)C(CO)C2)cc1/C=C/Br (stereo not drawn),> 400
3,O=c1[nH]c(=O)n([C@H]2C[C@H](O)[C@@H](CO)O2)cc1/C=C/I,> 400
4,O=c1[nH]c(=O)n([C@@H]2C[C@H](CO)[C@@H](O)C2)cc1I,> 400
5,NC1NC(=O)N([C@H]2C[C@H](O)[C@@H](CO)O2)C=C1/C=C/Br (stereo partly drawn),> 400
6,O=c1[nH]c(=O)n([C@H]2C[C@@H](CO)[C@H](O)C2)cc1/C=C/Br,> 400
7,O=c1[nH]c(=O)n([C@H]2C[C@H](O)[C@@H](CO)O2)cc1I [IDOXURIDINE],> 400

# Test system: Mus musculus
# Assay: The survival rate was evaluated for its effect of systemic treatment on NMRI mice infected intraperitoneally with HSV-1 (KOS) when administered intraperitoneally
# Type: functional
# Details: not given
# Summary of the method: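 Mice were infected intraperitoneally with HSV-1 (KOS). Compound was given at 100 mg/kg per day from day 0 to day 4 postinfection, intraperitoneally, at 1 mg/mL in physiological saline with 10% propylene glycol, twice daily. Survivors were counted at day 20 postinfection.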
row,SMILES,Survival rate
1,O=c1[nH]c(=O)n([C@H]2C[C@@H](CO)[C@H](O)C2)cc1/C=C/Br,3

# Species on record: Mus musculus
# Assay: The survival rate was evaluated for its effect of systemic treatment on hairless (hr/hr) mice infected intracutaneously with HSV-1 (KOS) at percent concentration of 1
# Type: functional
# Details: not given
row,SMILES,Survival rate
1,O=c1[nH]c(=O)n([C@H]2C[C@@H](CO)[C@H](O)C2)cc1/C=C/Br,0

# Test system: Mus musculus
# Assay: The survival rate was evaluated for its effect of systemic treatment on NMRI mice infected intraperitoneally with HSV-1 (KOS) when administered perorally
# Type: functional
# Details: not given
# Summary of the method: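 Mice were infected intraperitoneally with HSV-1 (KOS). Compound was given at 100 mg/kg per day from day 0 to day 4 postinfection, as a 2 mg/mL suspension in water by gavage once daily. Survivors were counted at day 20 postinfection.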
row,SMILES,Survival rate
1,O=c1[nH]c(=O)n([C@H]2C[C@@H](CO)[C@H](O)C2)cc1/C=C/Br,0

# Species on record: Homo sapiens
# Assay: Minimum inhibitory concentration (MIC) required to inhibit proliferation of human lymphoblast Raji
# Type: functional
# Details: not given
# Summary of the method: as §2
row,SMILES,MIC50 [µg/mL]
1,O=c1[nH]c(=O)n(C2CC(O)C(CO)C2)cc1/C=C/I (stereo not drawn),> 200
2,O=c1[nH]c(=O)n([C@H]2C[C@H](O)[C@@H](CO)O2)cc1/C=C/I,21.1
3,O=c1[nH]c(=O)n([C@@H]2C[C@H](CO)[C@@H](O)C2)cc1I,> 200
4,O=c1[nH]c(=O)n([C@H]2C[C@@H](CO)[C@H](O)C2)cc1/C=C/Br,> 200
5,O=c1[nH]c(=O)n([C@H]2C[C@H](O)[C@@H](CO)O2)cc1I [IDOXURIDINE],4.7

# Test system: L1210
# Assay: Minimum inhibitory concentration (MIC) required to inhibit proliferation of murine leukemia L1210 (wild type)
# Type: functional
# Details: Mus musculus
# Summary of the method: as §2
row,SMILES,MIC50 [µg/mL]
1,O=c1[nH]c(=O)n(C2CC(O)C(CO)C2)cc1/C=C/I (stereo not drawn),> 200
2,O=c1[nH]c(=O)n([C@H]2C[C@H](O)[C@@H](CO)O2)cc1/C=C/I,16.3
3,O=c1[nH]c(=O)n([C@@H]2C[C@H](CO)[C@@H](O)C2)cc1I,> 200
4,O=c1[nH]c(=O)n([C@H]2C[C@@H](CO)[C@H](O)C2)cc1/C=C/Br,> 200
5,O=c1[nH]c(=O)n([C@H]2C[C@H](O)[C@@H](CO)O2)cc1I [IDOXURIDINE],35.6

# Species on record: Rattus norvegicus
# Assay: Minimum inhibitory concentration (MIC) required to inhibit proliferation of Novikoff rat hepatoma
# Type: functional
# Details: not given
# Summary of the method: as §2
row,SMILES,MIC50 [µg/mL]
1,O=c1[nH]c(=O)n(C2CC(O)C(CO)C2)cc1/C=C/I (stereo not drawn),> 200
2,O=c1[nH]c(=O)n([C@H]2C[C@H](O)[C@@H](CO)O2)cc1/C=C/I,4.6
3,O=c1[nH]c(=O)n([C@@H]2C[C@H](CO)[C@@H](O)C2)cc1I,22.8
4,O=c1[nH]c(=O)n([C@H]2C[C@@H](CO)[C@H](O)C2)cc1/C=C/Br,> 200
5,O=c1[nH]c(=O)n([C@H]2C[C@H](O)[C@@H](CO)O2)cc1I [IDOXURIDINE],5.5
